This is an account of results in ChEMBL document CHEMBL1130321, “Synthesis and in vitro activity of 3 beta-substituted-3 alpha-hydroxypregnan-20-ones: allosteric modulators of the GABAA receptor” (J Med Chem, 1997).

The target of test [1] is GABA-A receptor; anion channel. Description: Ability to allosterically modulate the binding of [35S]TBPS to gamma-aminobutyric-acid A receptor in rat brain cortical P2 membranes. The class given is cell membranes, Membrane. The gist of the method:
(§1)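 Rat cortical P2 membranes washed in 200 mM NaCl/50 mM Na-K phosphate pH 7.4. Incubated with 2 nM [35S]TBPS, 5 µM GABA and compound at nine concentrations from 1 nM to 10 µM final (DMSO 0.5% final), 90 min at room temperature. Nonspecific binding was defined with 2 µM unlabeled TBPS. Read-out was filtration and scintillation counting. IC50 and Imax came from partial or full inhibition fits chosen by F-test. Values are mean ± SEM of 3-9 experiments.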

For test [2], the species on record is Rattus norvegicus. As to the kind of experiment: Percent of maximal extent of inhibition was calculated by fitting [35S]TBPS inhibition data to a sigmoid function (rat brain cortical P2 membranes). The class given is functional. The gist of the method: as §1
The target in test [3] is T1, GABA-A receptor; alpha-1/beta-2/gamma-2 (Homo sapiens) (UniProt P14867+P47870+P18507). As to the kind of experiment: Hill value, slope calculated from GABA-current potentiation in Xenopus oocytes. The class given is functional, cell-based. Conditions: Oocyte. The gist of the method:
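Xenopus oocytes injected 1:1:1 with human α1, β2, γ2L cRNAs (~1 ng each per cell); two-electrode voltage clamp in frog Ringer (NaCl 115, KCl 2, CaCl2 1.8, HEPES 5 mM, pH 7.4). Steroid DMSO stocks diluted […] (DMSO 0.3% final). Increasing steroid applied on a GABA response set to ~5% of the 3 mM GABA maximum. Data fit to a four-parameter logistic; mean ± SEM.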

The target in test [4] is T2, GABA-A receptor; alpha-1/beta-2/gamma-2 (Homo sapiens, UniProt P14867+P18507+P47870).
T2 sequence (P14867 whole entry): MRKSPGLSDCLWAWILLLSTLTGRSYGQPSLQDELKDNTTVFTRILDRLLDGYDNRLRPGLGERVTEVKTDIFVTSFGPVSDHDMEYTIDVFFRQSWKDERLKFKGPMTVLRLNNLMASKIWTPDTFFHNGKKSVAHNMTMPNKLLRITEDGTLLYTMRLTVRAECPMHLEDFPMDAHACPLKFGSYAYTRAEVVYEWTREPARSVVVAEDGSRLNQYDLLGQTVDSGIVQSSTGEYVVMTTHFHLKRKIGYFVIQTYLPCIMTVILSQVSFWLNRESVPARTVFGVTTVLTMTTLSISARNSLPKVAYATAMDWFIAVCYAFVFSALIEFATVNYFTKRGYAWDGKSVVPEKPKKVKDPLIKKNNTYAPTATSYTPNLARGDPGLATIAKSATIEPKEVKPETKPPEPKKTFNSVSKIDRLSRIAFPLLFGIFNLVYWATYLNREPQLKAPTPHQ
T2 sequence (P47870 whole entry): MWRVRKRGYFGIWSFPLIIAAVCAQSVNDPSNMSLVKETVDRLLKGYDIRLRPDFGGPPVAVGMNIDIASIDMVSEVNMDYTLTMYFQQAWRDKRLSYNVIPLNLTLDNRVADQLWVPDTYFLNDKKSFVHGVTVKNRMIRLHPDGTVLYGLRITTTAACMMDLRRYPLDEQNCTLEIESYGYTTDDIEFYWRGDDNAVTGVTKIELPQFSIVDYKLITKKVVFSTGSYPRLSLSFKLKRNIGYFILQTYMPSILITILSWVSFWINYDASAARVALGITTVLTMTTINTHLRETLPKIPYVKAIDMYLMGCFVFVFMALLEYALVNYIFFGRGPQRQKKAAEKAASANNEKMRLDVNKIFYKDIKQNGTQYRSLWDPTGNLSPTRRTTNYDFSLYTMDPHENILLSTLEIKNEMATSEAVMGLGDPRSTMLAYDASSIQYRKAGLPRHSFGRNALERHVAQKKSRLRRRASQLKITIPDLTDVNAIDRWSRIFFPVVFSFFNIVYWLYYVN
T2 sequence (P18507 whole entry): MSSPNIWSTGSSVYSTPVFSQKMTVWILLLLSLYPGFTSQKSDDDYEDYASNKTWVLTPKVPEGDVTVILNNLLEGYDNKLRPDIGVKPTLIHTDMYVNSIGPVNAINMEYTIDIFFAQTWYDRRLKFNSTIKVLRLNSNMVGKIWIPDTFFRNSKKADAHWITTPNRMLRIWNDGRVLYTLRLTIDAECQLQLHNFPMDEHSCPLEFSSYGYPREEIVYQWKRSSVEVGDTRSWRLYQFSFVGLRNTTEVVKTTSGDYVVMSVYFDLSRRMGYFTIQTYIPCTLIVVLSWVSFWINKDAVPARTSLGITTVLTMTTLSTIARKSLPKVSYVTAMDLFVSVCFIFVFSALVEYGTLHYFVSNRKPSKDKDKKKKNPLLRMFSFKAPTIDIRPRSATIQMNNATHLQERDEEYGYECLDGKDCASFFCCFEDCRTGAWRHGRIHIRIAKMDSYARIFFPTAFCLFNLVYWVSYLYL
As to the kind of experiment: Potentiation of GABA-activated currents in Xenopus oocytes expressing cloned human alpha-1-beta-2-gamma-2L subunits of GABA-A receptor. The test is classed as functional, cell-based, Oocyte. Put shortly: (§2)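 Xenopus oocytes were injected with human α1, β2 and γ2L cRNAs at 1:1:1, ~1 ng each. Two-electrode voltage clamp was done in frog Ringer (HEPES 5 mM, pH 7.4). Currents were scaled to the maximum elicited by 3 mM GABA. Steroid was applied in increasing concentrations to a fixed GABA response of ~0.05 fractional current, with DMSO 0.3% final. Data were fitted to a four-parameter logistic and given as mean ± SEM.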

Test [5] concerns the target T1, GABA-A receptor; alpha-1/beta-2/gamma-2 (Homo sapiens). Description: Efficacy as fractional response (FR) relative to GABA maximal current elicited in Xenopus oocytes. The class given is functional, cell-based. Conditions: Oocyte. The gist of the method: as §2
The species named for test [6] is Rattus norvegicus. As to the kind of experiment: Percent of maximal extent of inhibition was calculated by fitting [35S]TBPS inhibition data to a sigmoid function (rat brain cortical P2 membranes) at 10 uM concentration. The class given is functional. Put shortly: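 Rat cortical P2 membranes washed in 200 mM NaCl/50 mM Na-K phosphate, pH 7.4. Incubated 90 min at room temperature with 2 nM [35S]TBPS, 5 μM GABA and steroid in DMSO (0.5% final). Nonspecific binding defined with 2 μM unlabeled TBPS. Filtration, scintillation counting. Partial or full inhibition model chosen by F-test.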

For test [7], the target named is GABA-A receptor; anion channel. As to the kind of experiment: Allosteric modulation of [35S]TBPS binding to Gamma-aminobutyric acid A receptor in rat brain cortical P2 membranes (inhibits binding with two components). The class given is cell membranes, Membrane. The gist of the method: as §1

A word on the IC50: it is the point on the concentration scale where inhibition reaches its midpoint. For orientation: Hill coefficient means a measure of the steepness of the concentration-response curve. Compound `CC(=O)[C@H]1CC[C@H]2[C@@H]3CC[C@H]4C[C@@](O)(CC#N)CC[C@]4(C)[C@H]3CC[C@]12C` registered an IC50 in test [1] of 0.614 µM. The Imax in the test listed under Rattus norvegicus [2] is 38%. Besides, the Hill coefficient in test [3] is 1.

One may read the EC50 as the midpoint of the concentration-response curve. On to `CC(=O)[C@H]1CC[C@H]2[C@@H]3CC[C@H]4C[C@@](O)(C(F)(F)F)CC[C@]4(C)[C@H]3CC[C@]12C`, for which the IC50 in test [1] was found to be 0.266 µM. Besides, in the test filed under Rattus norvegicus [2], the Imax was 44%. In test [4], the half-maximal effective concentration (EC50) stood at 0.39 µM. Further, in test [5], the Efficacy was determined as 0.3.

Compound `CSC[C@@]1(O)CC[C@@]2(C)[C@@H](CC[C@@H]3[C@@H]2CC[C@]2(C)[C@@H](C(C)=O)CC[C@@H]32)C1` had an IC50 in test [1] above 10 µM. In addition, the Imax in the test listed under Rattus norvegicus [6] was 46%.

In test [1], `CC(=O)[C@H]1CC[C@H]2[C@@H]3CC[C@H]4C[C@@](O)(CN=[N+]=[N-])CC[C@]4(C)[C@H]3CC[C@]12C` returned an IC50 of 0.027 µM. Further, the Imax in the test listed under Rattus norvegicus [2] is 99%. In addition, the EC50 in test [4] was found to be 0.15 µM. The compound also returned an Efficacy in test [5] of 0.8.

For the compound `CC(=O)[C@H]1CC[C@H]2[C@@H]3CC[C@@H]4C[C@H](O)CC[C@]4(C)[C@H]3CC[C@]12C` [ELTANOLONE], the Imax in the test filed under Rattus norvegicus [2] was 65%. The same compound displayed an IC50 in test [7] of 0.044 µM.

`CC(=O)[C@H]1CC[C@H]2[C@@H]3CC[C@H]4C[C@@](O)(CO)CC[C@]4(C)[C@H]3CC[C@]12C` showed an IC50 in test [1] of 2.13 µM. For the same compound, the Imax in the test listed under Rattus norvegicus [2] is 101%. Besides, the EC50 in test [4] was around 20 µM.

For the compound `CC(=O)[C@H]1CC[C@H]2[C@@H]3CC[C@H]4C[C@@](O)(COCc5ccccc5)CC[C@]4(C)[C@H]3CC[C@]12C`, the IC50 in test [1] stood at 0.376 µM. Further, in the test filed under Rattus norvegicus [2], the Imax was 57%. In addition, the Hill coefficient in test [3] was 1.6.

With `CCCC(C)C1(CC)C(=O)NC(=O)NC1=O` (centres undefined), the Imax in the test listed under Rattus norvegicus [2] is 100%. Further, the Hill coefficient in test [3] was 1.

In the case of `CC(=O)[C@H]1CC[C@H]2[C@@H]3CC[C@H]4C[C@](C)(O)CC[C@]4(C)[C@H]3CC[C@]12C` [GANAXOLONE], the 50% inhibitory concentration (IC50) in test [1] was found to be 0.08 µM. Further, the Imax in the test listed under Rattus norvegicus [2] is 94%. For the same compound, the EC50 in test [4] was 0.26 µM. Besides, the Efficacy in test [5] worked out at 0.8.

Take `CC(=O)[C@H]1CC[C@H]2[C@@H]3CC[C@H]4C[C@@](O)(CN(C)C)CC[C@]4(C)[C@H]3CC[C@]12C`: the half-maximal inhibitory concentration (IC50) in test [1] is above 10 µM. For the same compound, the Imax in the test listed under Rattus norvegicus [2] is 0%. For the same compound, the EC50 in test [4] was above 50 µM.

Turning to `CC(=O)[C@H]1CC[C@H]2[C@@H]3CC[C@H]4C[C@H](O)CC[C@]4(C)[C@H]3CC[C@]12C` [BREXANOLONE], the IC50 in test [1] was found to be 0.051 µM. Also, the Imax in the test filed under Rattus norvegicus [2] was 95%. The half-maximal effective concentration (EC50) in test [4] came to 0.16 µM. This compound came in with an Efficacy in test [5] of 0.91.
